IC50 data for 14 molecules are collected here from BindingDB's records for doi:10.1021/acsmedchemlett.0c00095 (Gilead Sciences, 2020).

Phosphatidylinositol 3-kinase regulatory subunit alpha/4,5-bisphosphate 3-kinase catalytic subunit beta isoform, sequence (P27986 whole entry, canonical isoform): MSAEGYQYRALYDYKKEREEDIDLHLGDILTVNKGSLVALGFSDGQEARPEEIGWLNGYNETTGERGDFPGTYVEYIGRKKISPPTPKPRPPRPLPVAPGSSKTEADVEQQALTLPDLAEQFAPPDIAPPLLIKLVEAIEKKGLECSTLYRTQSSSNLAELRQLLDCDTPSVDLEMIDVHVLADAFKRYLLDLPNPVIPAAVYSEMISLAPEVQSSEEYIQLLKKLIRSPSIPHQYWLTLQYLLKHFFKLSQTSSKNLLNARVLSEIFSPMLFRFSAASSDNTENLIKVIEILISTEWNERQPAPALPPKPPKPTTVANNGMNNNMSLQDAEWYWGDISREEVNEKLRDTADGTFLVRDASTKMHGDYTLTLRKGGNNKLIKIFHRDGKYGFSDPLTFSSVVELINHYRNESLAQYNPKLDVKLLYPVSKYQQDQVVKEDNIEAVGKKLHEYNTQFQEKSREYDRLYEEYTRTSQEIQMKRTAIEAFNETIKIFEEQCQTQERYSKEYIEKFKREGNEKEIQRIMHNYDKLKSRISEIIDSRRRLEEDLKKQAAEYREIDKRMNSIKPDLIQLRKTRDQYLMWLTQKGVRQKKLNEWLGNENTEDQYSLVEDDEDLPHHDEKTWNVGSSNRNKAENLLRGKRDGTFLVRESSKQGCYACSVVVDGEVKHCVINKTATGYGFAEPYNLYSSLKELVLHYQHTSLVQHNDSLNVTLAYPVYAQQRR
Phosphatidylinositol 3-kinase regulatory subunit alpha/4,5-bisphosphate 3-kinase catalytic subunit beta isoform, sequence (P42338 whole entry, canonical isoform): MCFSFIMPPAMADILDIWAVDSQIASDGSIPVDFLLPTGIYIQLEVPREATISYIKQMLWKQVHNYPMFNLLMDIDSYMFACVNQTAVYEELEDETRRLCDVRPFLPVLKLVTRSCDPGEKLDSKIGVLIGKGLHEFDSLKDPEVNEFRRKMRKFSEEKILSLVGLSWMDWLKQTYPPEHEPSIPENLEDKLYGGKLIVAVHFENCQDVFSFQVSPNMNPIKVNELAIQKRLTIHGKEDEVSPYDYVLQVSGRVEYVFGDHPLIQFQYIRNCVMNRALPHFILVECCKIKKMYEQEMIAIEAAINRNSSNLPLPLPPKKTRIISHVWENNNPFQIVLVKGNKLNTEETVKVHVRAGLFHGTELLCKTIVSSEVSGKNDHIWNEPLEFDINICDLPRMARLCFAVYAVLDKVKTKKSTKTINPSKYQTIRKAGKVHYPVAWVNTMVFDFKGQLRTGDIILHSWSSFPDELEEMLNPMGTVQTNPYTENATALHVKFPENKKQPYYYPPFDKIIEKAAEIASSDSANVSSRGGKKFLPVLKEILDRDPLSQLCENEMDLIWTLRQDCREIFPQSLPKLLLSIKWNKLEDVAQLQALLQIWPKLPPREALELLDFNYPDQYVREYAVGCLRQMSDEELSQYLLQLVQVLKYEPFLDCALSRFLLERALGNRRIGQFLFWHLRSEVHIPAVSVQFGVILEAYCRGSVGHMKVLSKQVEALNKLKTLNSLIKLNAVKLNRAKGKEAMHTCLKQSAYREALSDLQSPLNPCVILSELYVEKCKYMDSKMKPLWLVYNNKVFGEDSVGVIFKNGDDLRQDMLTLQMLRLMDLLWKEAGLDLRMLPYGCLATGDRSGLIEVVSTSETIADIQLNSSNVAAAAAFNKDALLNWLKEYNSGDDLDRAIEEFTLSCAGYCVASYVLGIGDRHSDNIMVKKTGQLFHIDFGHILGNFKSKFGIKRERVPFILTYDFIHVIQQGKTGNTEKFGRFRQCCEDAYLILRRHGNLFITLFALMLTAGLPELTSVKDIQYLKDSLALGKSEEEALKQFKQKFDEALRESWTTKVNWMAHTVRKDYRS

The experiment addresses Phosphatidylinositol 3-kinase regulatory subunit alpha/4,5-bisphosphate 3-kinase catalytic subunit beta isoform (Homo sapiens, UniProt P27986+P42338). Description: Inhibition of recombinant human full-length N-terminal His6-tagged p110beta/human recombinant full-length untagged p85alpha expressed in baculovirus infected Sf21 insect cells using PIP2 as substrate after 30 mins in presence of ATP at 2xKm concentration by TR-FRET assay. The procedure, abridged: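 Class I PI3K isoforms assayed in vitro for kinase inhibition with ATP at 2Km steady-state concentration; IC50 values averaged over at least 2 determinations.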
(In general: Time-resolved FRET reads energy transfer from a long-lived donor to a nearby acceptor.)
For orientation: IC50 means the concentration needed to halve the response being measured. As for `Cc1nc2c(-c3nnc[nH]3)cc(-c3ccnc(C#N)c3)cc2n1-c1ccnc2c(F)ccc(F)c12` [US10227350, Compound 113], the IC50 is 4 nM. With `Cc1cc(-c2cc(-c3nnc[nH]3)c3nc(C)n(-c4ccnc5c(F)ccc(F)c45)c3c2)ncn1` [US10227350, Compound 155] the figure was 62 nM; with `Clc1cccc2c(-n3cnc4c(-c5nnc[nH]5)cc(-c5ccncc5)cc43)ccnc12`, 5 nM. With `Cc1nc2c(-c3nnc[nH]3)cc(-c3c(F)cnc(N)c3F)cc2n1-c1ccnc2c(F)ccc(F)c12` [US10227350, Compound 100] the figure was 321 nM.

For `Cc1nc2c(-c3nnc[nH]3)cc(-c3ccnc(Cl)c3)cc2n1-c1ccnc2c(F)ccc(F)c12` [US10227350, Compound 158], the IC50 was 7 nM.

Regarding `Clc1cccc2c(-n3cnc4c(-c5nnc[nH]5)cc(N5CCOCC5)cc43)ccnc12` [US10214519, Example 111], the IC50 is 3 nM. For `Cc1nc2c(-c3nnc[nH]3)cc(-c3ccnc(C(F)F)c3)cc2n1-c1ccnc2c(F)ccc(F)c12` [US10227350, Compound 43], the IC50 was determined as 30 nM. The result for `Cc1nccc(-c2cc(-c3nnc[nH]3)c3nc(C)n(-c4ccnc5c(F)ccc(F)c45)c3c2)n1` [US10227350, Compound 156] reads 12 nM; that for `CNc1nccc(-c2cc(-c3nnc[nH]3)c3nc(C)n(-c4ccnc5c(F)ccc(F)c45)c3c2)c1F` [US10227350, Compound 77], 1400 nM; that for `Cc1nc2c(-c3nnc[nH]3)cc(-c3cc(N)ncc3F)cc2n1-c1ccnc2c(F)ccc(F)c12` [US10227350, Compound 76], 50 nM. With `Cc1nc2c(-c3nnc[nH]3)cc(-c3ccnc(N)c3Cl)cc2n1-c1ccnc2c(F)ccc(F)c12` [US10227350, Compound 91] the figure was 19 nM; with `Cc1nc2c(-c3nnc[nH]3)cc(-c3ccncc3)cc2n1-c1ccnc2c(F)ccc(F)c12` [US10227350, Compound 140], 6 nM. The result for `Cc1nc2c(-c3nnc[nH]3)cc(-c3ccnc(N)c3)cc2n1-c1ccnc2c(F)ccc(F)c12` [US10227350, Compound 104] reads 10 nM; that for `Cc1cc(-c2cc(-c3nnc[nH]3)c3nc(C)n(-c4ccnc5c(F)ccc(F)c45)c3c2)cc(N)n1` [US10227350, Compound 90], 341 nM.
